Experimental data as given in ChEMBL document CHEMBL1147678, “Discovery of a potent, nonpolyglutamatable inhibitor of glycinamide ribonucleotide transformylase” (J Med Chem, 2006).

What was measured:
CCRF-CEM [1] = assay: Antiproliferative activity against FPGS-deficient CCRF-CEM cell line; assay type: functional, cell-based; settings: Homo sapiens
Summary of the method: (§1)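 CCRF-CEM human leukemia cells (parental or variant line) were continuously exposed to the test compounds for 72 h, and growth inhibition was then measured.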

CCRF-CEM [2] = assay: Antiproliferative activity against human CCRF-CEM cell line in presence of thymidine; assay type: functional, cell-based
[3] = target: T1, Trifunctional purine biosynthetic protein adenosine-3 (Homo sapiens, UniProt P22102); assay: Inhibition of human recombinant GAR Tfase
T1 sequence (P22102 whole entry): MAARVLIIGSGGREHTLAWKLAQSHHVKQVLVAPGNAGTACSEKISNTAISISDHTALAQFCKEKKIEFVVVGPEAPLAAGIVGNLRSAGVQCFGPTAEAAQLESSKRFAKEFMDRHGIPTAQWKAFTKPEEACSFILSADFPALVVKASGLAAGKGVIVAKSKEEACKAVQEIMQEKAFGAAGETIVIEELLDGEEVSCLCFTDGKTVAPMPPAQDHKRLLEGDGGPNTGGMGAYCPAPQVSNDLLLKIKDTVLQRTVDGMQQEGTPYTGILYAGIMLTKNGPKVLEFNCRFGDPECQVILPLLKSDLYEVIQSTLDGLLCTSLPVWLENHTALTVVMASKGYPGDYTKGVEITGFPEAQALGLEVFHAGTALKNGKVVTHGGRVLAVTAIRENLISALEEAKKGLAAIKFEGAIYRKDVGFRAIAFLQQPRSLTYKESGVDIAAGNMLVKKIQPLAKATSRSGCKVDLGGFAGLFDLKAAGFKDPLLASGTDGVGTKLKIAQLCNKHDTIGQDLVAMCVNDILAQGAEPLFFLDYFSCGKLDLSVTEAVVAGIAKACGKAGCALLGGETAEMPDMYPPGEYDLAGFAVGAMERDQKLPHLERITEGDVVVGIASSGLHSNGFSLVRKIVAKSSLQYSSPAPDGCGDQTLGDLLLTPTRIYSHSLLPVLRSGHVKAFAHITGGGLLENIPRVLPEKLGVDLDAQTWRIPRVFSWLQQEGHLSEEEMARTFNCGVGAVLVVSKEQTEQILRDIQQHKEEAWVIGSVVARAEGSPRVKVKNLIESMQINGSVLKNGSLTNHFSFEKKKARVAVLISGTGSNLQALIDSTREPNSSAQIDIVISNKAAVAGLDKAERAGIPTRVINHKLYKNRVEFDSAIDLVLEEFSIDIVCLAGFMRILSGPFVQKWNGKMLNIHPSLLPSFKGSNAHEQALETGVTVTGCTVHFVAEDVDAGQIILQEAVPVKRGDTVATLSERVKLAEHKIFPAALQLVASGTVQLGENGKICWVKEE

CCRF-CEM [4] = assay: Antiproliferative activity against human CCRF-CEM cell line; assay type: functional, cell-based; summary of the method: as §1
CCRF-CEM [5] = assay: Antiproliferative activity against reduced folate carrier-deficient CCRF-CEM cell line; assay type: functional, cell-based; settings: Homo sapiens; summary of the method: as §1
[6] = target: Bifunctional purine biosynthesis protein ATIC (Homo sapiens, UniProt P31939); assay: Inhibition of human recombinant AICAR Tfase
Summary of the method: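 Recombinant human AICAR Tfase assayed by a previously described method. Reaction kinetics were followed for 2 min after initiation. Ki was derived from Dixon plots.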

CCRF-CEM [7] = assay: Antiproliferative activity against human CCRF-CEM cell line in presence of hypoxanthine; assay type: functional, cell-based

Sequence of Bifunctional purine biosynthesis protein ATIC (P31939 whole entry): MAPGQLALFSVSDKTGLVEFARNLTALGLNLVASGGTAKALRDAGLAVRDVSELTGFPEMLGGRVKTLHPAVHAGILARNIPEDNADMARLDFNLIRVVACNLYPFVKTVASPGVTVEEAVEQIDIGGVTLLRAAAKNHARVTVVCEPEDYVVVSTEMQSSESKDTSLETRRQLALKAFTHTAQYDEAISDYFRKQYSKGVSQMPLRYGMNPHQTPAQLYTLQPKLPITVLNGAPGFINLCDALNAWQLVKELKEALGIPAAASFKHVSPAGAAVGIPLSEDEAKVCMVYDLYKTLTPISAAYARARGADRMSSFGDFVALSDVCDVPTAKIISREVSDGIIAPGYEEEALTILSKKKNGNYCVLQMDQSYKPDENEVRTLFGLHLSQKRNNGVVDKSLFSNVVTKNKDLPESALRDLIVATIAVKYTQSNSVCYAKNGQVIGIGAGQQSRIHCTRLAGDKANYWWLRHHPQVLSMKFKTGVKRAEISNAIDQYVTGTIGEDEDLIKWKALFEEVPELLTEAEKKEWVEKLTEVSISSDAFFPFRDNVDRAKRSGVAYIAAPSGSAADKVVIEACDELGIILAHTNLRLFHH

Row | IC50 (CCRF-CEM [1]) [µM] | IC50 (CCRF-CEM [2]) [µM] | Ki [3] [µM] | IC50 (CCRF-CEM [4]) [µM] | IC50 (CCRF-CEM [5]) [µM] | Ki [6] [µM] | IC50 (CCRF-CEM [7]) [µM] | SMILES
1 | > 100 | 0.017 | – | 0.016 | > 100 | > 100 | > 100 | Nc1nc(N)c(CCCC(C(=O)C(F)(F)F)c2ccc(C(=O)NC(CCC(=O)O)C(=O)O)cc2)c(O)n1 (stereo unspecified)
2 | 25 | – | – | 0.2 | – | > 100 | > 100 | Nc1nc2c(c(=O)[nH]1)C[C@@H](CCc1ccc(C(=O)N[C@@H](CCC(=O)O)C(=O)O)cc1)CN2 [LOMETREXOL]

More lines, now with the values behind:

Row | SMILES | IC50 (CCRF-CEM [1]) [µM] | IC50 (CCRF-CEM [2]) [µM] | Ki [3] [µM] | IC50 (CCRF-CEM [4]) [µM] | IC50 (CCRF-CEM [5]) [µM] | Ki [6] [µM] | IC50 (CCRF-CEM [7]) [µM]
3 | Nc1nc(N)c(CCCC(C(=O)C(F)(F)F)c2ccc(C(=O)NCc3nnn[nH]3)cc2)c(=O)[nH]1 (stereo unspecified) | 40 | 30 | 5 | 10 | 30 | > 100 | > 100
4 | Nc1nc(N)c(CCCC(C(=O)C(F)(F)F)c2ccc(C(=O)N[C@@H](CCc3nnn[nH]3)C(=O)O)cc2)c(=O)[nH]1 (stereo partly specified) | 0.05 | 0.09 | 0.13 | 0.04 | 10 | 46 | > 100
5 | Nc1nc(N)c(CCCC(C(=O)C(F)(F)F)c2ccc(C(=O)NCC(=O)O)cc2)c(O)n1 (stereo unspecified) | > 100 | > 100 | 21 | > 100 | > 100 | > 100 | > 100
